Measured values from ChEMBL document CHEMBL1156693, “Novel N-(phosphonomethyl) glycine derivatives: Design, characterization and biological activity” (Eur J Med Chem, 2008).
The source made the active and inactive calls. No cut-off for these calls is given here.

Assays:
[1] = system: Mus musculus; test: Clastogenic effect on C57BL mouse assessed as number of metaphase chromosomal fragments in bone marrow cells at 3.5 mg/kg, ip after 24 hrs; assay type: functional; conditions: route intraperitoneal
Outline: (§1)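 Inbred male and female C57Bl mice (20.0 ± 1.5 g), groups of 3 males + 3 females, 5 controls given 0.9% NaCl. Single i.p. dose. Colchicine 40 mg/kg i.p. 1 h before femoral bone marrow harvest. Cells in 0.075 M KCl for 20 min at 37 °C, fixed in methanol–acetic acid (3:1), stained with 5% Giemsa. At least 50 metaphases scored per animal for breaks, fragments, centromere/centromeric and telomere/telomeric fusions. Mitotic index from 1500 cells per animal. Group mean ± SE.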

[2] = system: Mus musculus; test: Clastogenic effect on C57BL mouse assessed as mitotic index in bone marrow cells at 3.5 mg/kg, ip after 24 hrs; assay type: functional; conditions: route intraperitoneal; outline: as §1
[3] = system: Mus musculus; test: Clastogenic effect on C57BL mouse assessed as bone marrow cells with abberation at 3.5 mg/kg, ip after 24 hrs; assay type: functional; conditions: route intraperitoneal; outline: as §1
[4] = system: Mus musculus; test: Clastogenic effect on C57BL mouse assessed as number of metaphase chromosome telomere/telomeric fusion in bone marrow cells at 3.5 mg/kg, ip after 24 hrs; assay type: functional; conditions: route intraperitoneal; outline: as §1
[5] = system: Mus musculus; test: Clastogenic effect on C57BL mouse assessed as number of metaphase chromosomal breaks in bone marrow cells at 3.5 mg/kg, ip after 24 hrs; assay type: functional; conditions: route intraperitoneal; outline: as §1
[6] = system: Mus musculus; test: Clastogenic effect on C57BL mouse assessed as number of metaphase chromosomal centromere/centromeric fusion in bone marrow cells at 3.5 mg/kg, ip after 24 hrs; assay type: functional; conditions: route intraperitoneal; outline: as §1
[7] = system: Mus musculus; test: Clastogenic effect on C57BL mouse assessed as bone marrow cells with abberation at 100 mg/kg, ip after 48 hrs; assay type: functional; conditions: route intraperitoneal
Outline: (§2)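 Inbred male and female C57Bl mice, groups of 3 males + 3 females, dosed i.p. (0.9% NaCl vehicle/negative control); mitomycin C 3.5 mg/kg positive control. Colchicine 40 mg/kg i.p. 1 h before femoral bone marrow harvest; hypotonic 0.075 M KCl 20 min at 37 °C, methanol-acetic acid fixation, Giemsa stain; ≥50 metaphases per animal scored; group mean ± SE.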

[8] = system: Mus musculus; test: Clastogenic effect on C57BL mouse assessed as mitotic index in bone marrow cells at 100 mg/kg, ip after 24 hrs; assay type: functional; conditions: route intraperitoneal
Outline: (§3)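 C57Bl mice (3 males + 3 females per group) given compound i.p.; saline controls. Colchicine 40 mg/kg i.p. 1 h before bone marrow harvest from femur; hypotonic KCl, fixed, Giemsa-stained slides. Mitotic index = dividing cells counted among 1500 cells per animal; per-animal values averaged as group mean ± SE.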

[9] = system: Mus musculus; test: Clastogenic effect on C57BL mouse assessed as number of metaphase chromosomal fragments in bone marrow cells at 100 mg/kg, ip after 24 hrs; assay type: functional; conditions: route intraperitoneal; outline: as §2
[10] = system: Mus musculus; test: Clastogenic effect on C57BL mouse assessed as number of metaphase chromosomal breaks in bone marrow cells at 10 mg/kg, ip after 48 hrs; assay type: functional; conditions: route intraperitoneal; outline: as §2
[11] = Cytotoxicity against human 293T after 72 hrs by MTT assay; assay type: cell-based; conditions: HEK-293T
Outline: (§4)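 Cells at 37 °C, 5% CO2; 293T in DMEM, others in RPMI 1640, both with 2 mM L-glutamine and 10% FCS. Seeded 10⁴ cells/well, 24 h preincubation, then compounds 0.195–200 µM (DMSO ≤1% final) for 72 h continuous. MTT added, 4 h, formazan dissolved in 5% formic acid-acidified DMSO, absorbance read; IC50 = concentration giving 50% survival decrease.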

[12] = system: Mus musculus; test: Clastogenic effect on C57BL mouse assessed as mitotic index in bone marrow cells at 10 mg/kg, ip after 48 hrs; assay type: functional; conditions: route intraperitoneal; outline: as §3
[13] = system: Mus musculus; test: Clastogenic effect on C57BL mouse assessed as number of metaphase chromosomal centromere/centromeric fusion in bone marrow cells at 100 mg/kg, ip after 48 hrs; assay type: functional; conditions: route intraperitoneal; outline: as §2
[14] = system: Mus musculus; test: Clastogenic effect on C57BL mouse assessed as number of metaphase chromosomal breaks in bone marrow cells at 100 mg/kg, ip after 24 hrs; assay type: functional; conditions: route intraperitoneal; outline: as §2
[15] = system: Mus musculus; test: Clastogenic effect on C57BL mouse assessed as number of metaphase chromosome telomere/telomeric fusion in bone marrow cells at 100 mg/kg, ip after 24 hrs; assay type: functional; conditions: route intraperitoneal; outline: as §2
[16] = system: Mus musculus; test: Clastogenic effect on C57BL mouse assessed as number of metaphase chromosomal centromere/centromeric fusion in bone marrow cells at 100 mg/kg, ip after 24 hrs; assay type: functional; conditions: route intraperitoneal; outline: as §2
[17] = system: Mus musculus; test: Clastogenic effect on C57BL mouse assessed as mitotic index in bone marrow cells at 10 mg/kg, ip after 24 hrs; assay type: functional; conditions: route intraperitoneal; outline: as §3
[18] = system: Mus musculus; test: Clastogenic effect on C57BL mouse assessed as number of metaphase chromosomal fragments in bone marrow cells at 10 mg/kg, ip after 24 hrs; assay type: functional; conditions: route intraperitoneal; outline: as §2
[19] = system: Mus musculus; test: Clastogenic effect on C57BL mouse assessed as number of metaphase chromosomal fragments in bone marrow cells at 100 mg/kg, ip after 48 hrs; assay type: functional; conditions: route intraperitoneal; outline: as §2
[20] = system: HL-60; test: Cytotoxicity against human HL60 cells after 72 hrs by MTT assay; assay type: functional, cell-based; conditions: HL-60, 72 h; outline: as §4
[21] = system: Mus musculus; test: Clastogenic effect on C57BL mouse assessed as bone marrow cells with abberation at 100 mg/kg, ip after 24 hrs; assay type: functional; conditions: route intraperitoneal; outline: as §2
[22] = system: Mus musculus; test: Clastogenic effect on C57BL mouse assessed as bone marrow cells with abberation at 10 mg/kg, ip after 48 hrs; assay type: functional; conditions: route intraperitoneal; outline: as §2
[23] = system: Mus musculus; test: Clastogenic effect on C57BL mouse assessed as bone marrow cells with abberation at 10 mg/kg, ip after 24 hrs; assay type: functional; conditions: route intraperitoneal; outline: as §2
[24] = system: Mus musculus; test: Clastogenic effect on C57BL mouse assessed as number of metaphase chromosomal breaks in bone marrow cells at 10 mg/kg, ip after 24 hrs; assay type: functional; conditions: route intraperitoneal; outline: as §2
[25] = system: Mus musculus; test: Clastogenic effect on C57BL mouse assessed as number of metaphase chromosomal centromere/centromeric fusion in bone marrow cells at 10 mg/kg, ip after 48 hrs; assay type: functional; conditions: route intraperitoneal; outline: as §2
[26] = system: Mus musculus; test: Clastogenic effect on C57BL mouse assessed as number of metaphase chromosome telomere/telomeric fusion in bone marrow cells at 100 mg/kg, ip after 48 hrs; assay type: functional; conditions: route intraperitoneal; outline: as §2
[27] = system: EJ; test: Cytotoxicity against human EJ cells after 72 hrs by MTT assay; assay type: functional, cell-based; outline: as §4
[28] = system: Mus musculus; test: Clastogenic effect on C57BL mouse assessed as number of metaphase chromosomal centromere/centromeric fusion in bone marrow cells at 10 mg/kg, ip after 24 hrs; assay type: functional; conditions: route intraperitoneal; outline: as §2
[29] = system: LAMA-84; test: Cytotoxicity against human LAMA-84 cells after 72 hrs by MTT assay; assay type: functional, cell-based; conditions: LAMA-84, 72 h; outline: as §4
[30] = system: DOHH-2; test: Cytotoxicity against human DOHH2 cells after 72 hrs by MTT assay; assay type: functional, cell-based; conditions: DOHH-2, 72 h; outline: as §4
[31] = system: DOHH-2; test: Induction of apoptosis in human DOHH2 cells assessed as increase in histone-associated oligonucleotide level after 24 hrs by ELISA; assay type: functional, cell-based
Outline: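 DOHH-2 cells exposed 24 h to equitoxic compound concentrations versus untreated control; cytosolic fractions of 1 × 10⁴ cells used in sandwich ELISA (anti-histone capture, peroxidase-conjugated anti-DNA detection) for histone-associated DNA fragments, read at 405 nm; means ± SD of three independent experiments.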

[32] = system: HD-MY-Z; test: Cytotoxicity against human HD-MY-Z cells after 72 hrs by MTT assay; assay type: functional, cell-based; outline: as §4
[33] = system: Mus musculus; test: Clastogenic effect on C57BL mouse assessed as mitotic index in bone marrow cells at 100 mg/kg, ip after 48 hrs; assay type: functional; conditions: route intraperitoneal; outline: as §3
[34] = system: Mus musculus; test: Clastogenic effect on C57BL mouse assessed as number of metaphase chromosome telomere/telomeric fusion in bone marrow cells at 10 mg/kg, ip after 48 hrs; assay type: functional; conditions: route intraperitoneal; outline: as §2
[35] = system: K562; test: Cytotoxicity against human K562 cells after 72 hrs by MTT assay; assay type: functional, cell-based; conditions: K562, 72 h; outline: as §4
[36] = system: Mus musculus; test: Clastogenic effect on C57BL mouse assessed as number of metaphase chromosomal breaks in bone marrow cells at 100 mg/kg, ip after 48 hrs; assay type: functional; conditions: route intraperitoneal; outline: as §2
[37] = system: Mus musculus; test: Clastogenic effect on C57BL mouse assessed as number of metaphase chromosomal fragments in bone marrow cells at 10 mg/kg, ip after 48 hrs; assay type: functional; conditions: route intraperitoneal; outline: as §2
[38] = system: Mus musculus; test: Clastogenic effect on C57BL mouse assessed as number of metaphase chromosome telomere/telomeric fusion in bone marrow cells at 10 mg/kg, ip after 24 hrs; assay type: functional; conditions: route intraperitoneal; outline: as §2

SMILES | Activity [7] | Activity [8] | Activity [9] | Activity [10] | IC50 [11] | Activity [12] | Activity [13] | Activity [14] | Activity [15] | Activity [16] | Activity [17] | Activity [18] | Activity [19] | IC50 [20] | Activity [21] | Activity [22] | Activity [23] | Activity [24] | Activity [25] | Activity [26] | also measured
CO[C@@]12[C@H](COC(N)=O)C3=C(C(=O)C(C)=C(N)C3=O)N1C[C@@H]1N[C@@H]12 [MITOMYCIN] | – | – | – | – | – | – | – | – | – | – | – | – | – | – | – | – | – | – | – | – | Activity [1]: 13; Activity [2]: 5.49%; Activity [3]: 46.67%; Activity [4]: 0; Activity [5]: 10; Activity [6]: 11
COP(=O)(CNC1(C(=O)O)CCCCCCCCCCC1)OC | 10% | 11.82% | 0 | 2 | 159 µM | 8.6% | 11 | 4 | 0 | 11 | 11.13% | 2 | 6 | 41.4 µM | 4.29% | 5% | 5.57% | 4 | 12 | 2 | IC50 [27]: 111 µM; Activity [28]: 11; IC50 [29]: 67.3 µM; IC50 [30]: 20.1 µM; Activity [31]: Active; IC50 [32]: 67.3 µM; Activity [33]: 12.82%; Activity [34]: 0; IC50 [35]: 47.1 µM; Activity [36]: 6; Activity [37]: 1; Activity [38]: 0
COP(=O)(CNC1(C(=O)O)CCCCCCC1)OC | 5% | 13.06% | 3 | 0 | 176 µM | 13.95% | 12 | 4 | 1 | 11 | 11.35% | 1 | 0 | 73.5 µM | 5.43% | 4.67% | 3.71% | 2 | 14 | 0 | IC50 [27]: 115 µM; Activity [28]: 10; IC50 [29]: 71.4 µM; IC50 [30]: 37.4 µM; Activity [31]: Active; IC50 [32]: 127 µM; Activity [33]: 9.67%; Activity [34]: 0; IC50 [35]: 79.1 µM; Activity [36]: 3; Activity [37]: 1; Activity [38]: 0
COP(=O)(CNC1(C(=O)O)CCCCCC1)OC | 2.72% | 13.24% | 0 | 0 | > 200 µM | 9.58% | 3 | 7 | 0 | 3 | 14.37% | 0 | 0 | 85.9 µM | 3.33% | 1% | 2.85% | 3 | 3 | 0 | IC50 [27]: 151 µM; Activity [28]: 7; IC50 [29]: 91.2 µM; IC50 [30]: 88.1 µM; IC50 [32]: 169 µM; Activity [33]: 12%; Activity [34]: 0; IC50 [35]: 101 µM; Activity [36]: 4; Activity [37]: 0; Activity [38]: 0
COP(=O)(CNC1(C(=O)O)CCCCC1)OC | 7.42% | 7.15% | 1 | 6 | > 200 µM | 6.71% | 12 | 7 | 0 | 20 | 7.27% | 0 | 0 | 136 µM | 8.34% | 5.33% | 5.33% | 4 | 9 | 0 | IC50 [27]: 116 µM; Activity [28]: 11; IC50 [29]: 98.6 µM; IC50 [30]: 84.2 µM; IC50 [32]: 164 µM; Activity [33]: 9.23%; Activity [34]: 0; IC50 [35]: 128 µM; Activity [36]: 14; Activity [37]: 1; Activity [38]: 0
COP(=O)(CNC1(C(=O)O)CCCC1)OC | 6.4% | 10.97% | 3 | 6 | > 200 µM | 10.66% | 8 | 8 | 0 | 10 | 10.39% | 1 | 0 | 157 µM | 7% | 5.77% | 4.85% | 7 | 13 | 2 | IC50 [27]: > 200 µM; Activity [28]: 9; IC50 [29]: 162 µM; IC50 [30]: 145 µM; IC50 [32]: > 200 µM; Activity [33]: 8.33%; Activity [34]: 1; IC50 [35]: > 200 µM; Activity [36]: 6; Activity [37]: 0; Activity [38]: 0
